# M5 antag: CHRM5 antagonism in calcium assay. P08912. CHO-hM5 cells, Fluo-8 calcium fluorescence, ACh EC80. inhibition, % at 3 µM. actives 0.59% (n = 360,000). AID 624040;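 active = inhibition above a per-plate cutoff, the mean of that plate's test compounds plus 3 SD, cut at about 27% in these data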;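 also: 0% = acetylcholine EC80 with DMSO and 100% = DMSO without agonist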
# M5 ag: agonists of human muscarinic M5 receptor (CHRM5) | CHO-K1 hM5 cells, Fluo-8 calcium fluorescence; 0% DMSO wells, 100% maximal acetylcholine response | activation, % at 3 µM | actives 0.19% (n = 360,000) | AID 624037;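 active = activation above the run's mean over test compounds plus 3 SD, cut at about 23% in these data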;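 also: signal is peak over basal fluorescence ratio across the kinetic read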
# CHRM4 agonist: agonists of human muscarinic M4 receptor (CHRM4); P08173; CHO-K1 hM4/Gqi5, Fluo-8 calcium fluorescence; vehicle 0%, full acetylcholine response 100%; activation, % at 3 µM; actives 0.14% (n = 360,000);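 active = activation above the run mean over all test wells plus 3 SD, cut at about 32% in these data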;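 also: peak over basal fluorescence ratio per well then scaled between controls; 0% = DMSO wells and 100% = acetylcholine at EC100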
# Target sequence (P08173 whole entry, looked up): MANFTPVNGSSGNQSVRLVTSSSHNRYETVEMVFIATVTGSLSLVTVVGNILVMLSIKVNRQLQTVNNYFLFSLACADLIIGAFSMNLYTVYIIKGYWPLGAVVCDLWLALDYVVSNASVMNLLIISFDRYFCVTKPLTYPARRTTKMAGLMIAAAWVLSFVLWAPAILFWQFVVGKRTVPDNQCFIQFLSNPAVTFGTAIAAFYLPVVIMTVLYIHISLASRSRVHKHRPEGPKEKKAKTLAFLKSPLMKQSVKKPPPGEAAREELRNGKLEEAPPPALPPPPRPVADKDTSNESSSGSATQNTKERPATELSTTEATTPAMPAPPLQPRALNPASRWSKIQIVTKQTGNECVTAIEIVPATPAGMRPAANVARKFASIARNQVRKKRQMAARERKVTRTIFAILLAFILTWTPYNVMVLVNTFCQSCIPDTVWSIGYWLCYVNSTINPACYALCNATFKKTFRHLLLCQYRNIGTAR
# CHRM4 antagonist: antagonists of human muscarinic M4 receptor (CHRM4); inhibition, % at 3 µM; AID 624125; P08173; CHO-hM4 cells, ACh EC80, Fluo-8 calcium fluorescence; actives 0.73% (n = 360,000);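 active = inhibition above its plate's cutoff, the mean inhibition of sample wells plus 3 SD, cut at about 27% in these data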;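 also: 0% = acetylcholine EC80 with DMSO and 100% = DMSO without agonist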
# M4 PAM: positive allosteric modulators of human muscarinic M4 receptor; P08173; CHO-K1 hM4/Gqi5, Fluo-8 calcium fluorescence, ACh EC20; 0% = ACh EC20, 100% = maximal ACh; AID 624126; activation, % at 3 µM; actives 0.4% (n = 360,000);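 active = activation above its plate's cutoff, the mean activation of sample wells plus 3 SD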
# M5 PAM: positive allosteric modulators of human muscarinic M5 receptor; P08912; CHO-K1 hM5, Fluo-8 calcium, ACh EC20 PAM; 0% = ACh EC20, 100% = ACh EC100; activation, % at 3 µM; actives 0.3% (n = 360,000); AID 624038;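 active = activation above the run cutoff, the mean activation of all test compounds plus 3 SD, cut at about 18% in these data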
#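 Measured by: Fluo-8 calcium fluorescence; material: human M5 receptor in CHO-K1 cells; schedule: Post-acetylcholine fluorescence recording 140 s; benchmarks: low control EC20 acetylcholine (0%), high control EC100 acetylcholine (100%); read-out: Max/basal fluorescence ratio as % of EC20–EC100 ACh window; compound: single dose, 3 µM nominal final test concentration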
# * hit, by the source's call. Most compounds without a hit are left out; they make up all but 1.9% or so of the library.
SMILES,M5 antag,M5 ag,CHRM4 agonist,CHRM4 antagonist,M4 PAM,M5 PAM
CCOC(=O)c1sc(NC(=O)Nc2ccccc2Cl)cc1C,20.9,2.7,10.2,-20.0,-6.0,-21.6
Cc1c(CCC(=O)O)c(=O)oc2cc3occ(-c4ccc(F)cc4)c3cc12,37.5*,-1.0,0.9,-11.9,5.1,35.5*
CN(C1CCCCC1)S(=O)(=O)c1ccc2c(c1)c(=O)c(C(=O)NCCN1CCCC1)cn2C,-3.5,-2.5,1.2,1.6,-12.1,3.1
COc1ccc(NS(=O)(=O)c2cc(N=Nc3c(O)[nH]c(=O)[nH]c3=O)ccc2Cl)cc1,-4.0,0.5,2.7,-7.9,2.2,2.6
CCCCCC(=O)Nc1cc(S(=O)(=O)N2CCOCC2)ccc1N1CCCC1,25.3,1.6,0.3,6.8,-3.5,30.1*
CCOc1cc2[nH]c(=S)n(CCCCC(=O)NCc3ccco3)c(=O)c2cc1OCC,-14.9,4.5,0.2,3.1,32.0*,4.7
O=C1C2CSCN2C(=O)CN1CCCN1CCN(C(c2ccccc2)c2ccccc2)CC1 (stereo not drawn),21.0,-10.5,0.9,32.0*,-16.3,-19.0
O=C(NCc1ccccc1)C1CCN(S(=O)(=O)c2ccc(N3CCCC3=O)cc2)CC1,0.0,-1.9,4.4,-3.2,3.0,-3.3
CC(C)c1cc(-c2cc(C(=O)NCc3ccccc3)on2)nc(NCC2CC2)n1,27.9*,36.5*,42.9*,41.3*,-6.5,7.9
CS(=O)(=O)N1CCN(c2ccc(NC(=O)COc3ccccc3[N+](=O)[O-])cc2)CC1,15.5,2.7,8.9,0.4,-1.3,-3.5
CCOc1cc(/C=C2/SC(=S)N(Cc3ccccc3)C2=O)ccc1O,26.5,42.2*,26.4,26.1,-5.8,-0.7
Cn1nc(C(C)(C)C)cc1NC(=O)Nc1cc(Cl)cc(Cl)c1,34.3*,4.9,16.4,3.6,-1.9,-23.6
COc1cc(Br)cc(/C=N/NC(=O)Cc2ccc(C(F)(F)F)cc2[N+](=O)[O-])c1O,2.8,-0.1,0.8,-3.2,4.9,-9.2
CCc1ccc(C2CC(c3cccc(Cl)c3)n3nc(N)nc3N2)cc1 (stereo not drawn),4.4,3.1,7.8,-11.7,5.0,-2.8
CCN1CCN(c2ccc(S(=O)(=O)N3CCCCC3)cc2NC(=O)Cc2ccccc2)CC1,5.3,-1.5,0.8,12.4,-6.5,-1.6
Cc1cc(C)nc(Nc2ncc(O)n2-c2ccccc2)n1,2.3,0.5,0.9,8.9,-6.6,0.8
COc1ccc(-c2nnc(OC)c3ccccc23)cc1,3.6,0.0,0.9,34.6*,-14.7,-1.7
O=C(Nc1c[nH]c(=O)[nH]c1=O)c1cccc(F)c1,13.1,-2.7,1.2,-1.9,0.0,-4.5
CCN(CC)c1ccc(C2C(C(=O)OC)=C(C)NC(C)=C2C(=O)OC)cc1,8.4,-8.0,-0.2,13.6,-18.3,-16.8
O=C(CN1CCN(C(c2ccccc2)c2ccccc2)CC1)N1CCOCC1,24.3,-5.4,1.6,37.4*,-15.8,-14.3
CC(C)C(C)N(Cc1cccc(C(=O)O)c1)C(=O)c1ccc2ccccc2n1 (stereo not drawn),-8.8,7.0,1.0,9.9,-0.8,22.5*
Cc1cc(C)n2nc(SCC(=O)N3CCCC3)nc2n1,-12.6,3.5,1.0,-11.9,8.0,24.4*
COc1cc2sc(C)nc2c2sccc12,-22.9,-5.8,-0.3,-9.8,18.2*,-1.0
Cc1cccc(NC(=O)COC(=O)Cc2cccc(C(F)(F)F)c2)c1C,-3.7,0.5,1.1,-5.6,0.9,1.3
Cc1ccc2cc(C#N)c(SCC(=O)NCC3CCCO3)nc2c1 (stereo not drawn),-6.1,-0.9,0.7,-3.2,26.2*,6.3
SMILES,M5 antag,M5 ag,CHRM4 agonist,CHRM4 antagonist,M4 PAM,M5 PAM
CCOc1ccc(/C=C(\C#N)C(=O)Nc2cccnc2)cc1,1.1,-3.8,1.3,3.2,1.4,3.6
O=C(CCNC(=O)c1ccc(Br)cc1)NCc1ccco1,-17.2,2.8,2.3,-5.5,5.2,1.4
COc1cc(C(=O)OCC(=O)Nc2ccc3c(c2)OC(F)(F)O3)ccc1OCc1c(C)noc1C,-2.6,-3.5,0.7,5.9,7.2,32.5*
COc1ccc(CC(=O)Nc2nc(-c3ccccc3)c(C(C)=O)s2)cc1OC,4.8,-1.1,13.0,-2.1,-9.6,-15.4
Cc1nc(-c2ccc(C(=O)Nc3cc(S(N)(=O)=O)ccc3C)cc2)cs1,-0.4,-3.3,0.8,30.4*,-11.0,0.8
C=CCC1(CC=C)CCCN1C(=O)c1cc(COc2ccc(F)c(F)c2)on1,8.2,-6.1,6.0,19.2,-9.0,-8.4
CCN(CC)c1ccc(/C=C2/SC(=O)N(C(C)C)C2=O)o1,10.9,2.2,3.3,41.0*,-4.2,1.9
O=c1c2ccccc2sc2ccc(NCCCN3CCOCC3)cc12,17.7,17.9,32.9*,-14.9,0.0,-10.3
Cc1nc2ccccc2c(=O)n1NC(=O)c1ccccc1F,10.2,-4.1,1.2,2.6,-2.4,-2.1
CCOC(=O)c1ccc(NC(=S)N2CCC(O)CC2)cc1,11.1,-3.1,0.9,-7.0,1.5,-0.3
O=C(NNC(=O)c1cccs1)c1ccco1,7.2,2.0,0.7,1.7,6.8,21.5*
O=C(CN(Cc1ccco1)C(=O)c1cc(=O)[nH]c2ccccc12)Nc1ccccc1C(F)(F)F,9.1,2.0,2.5,2.5,10.3,-4.0
COc1cccc(NC(=O)Nc2ccc(C)c(Cl)c2)c1,33.3*,4.0,12.7,2.5,-9.8,-20.1
CN(CC1CCCN(CCc2ccccc2F)C1)C(=O)c1cc2ccccc2o1 (stereo not drawn),5.9,-3.0,1.1,37.4*,-11.9,-15.2
OC(CCN1CCOCC1)(c1ccc(Cl)cc1)C1CCCCC1 (stereo not drawn),29.2*,-11.2,-1.3,39.2*,-14.5,-34.4
COc1cccc(C(=O)N(Cc2ccco2)c2c(N)n(Cc3ccccc3)c(=O)[nH]c2=O)c1,9.5,4.2,0.0,7.4,3.1,-3.0
CSc1ccccc1NC(=O)COC(=O)Cc1cccs1,3.9,-0.6,1.1,7.0,4.1,-2.8
COc1cc(/C=C2/SC(=S)N(Cc3ccccc3)C2=O)cc(Cl)c1O,32.9*,7.7,15.9,17.8,-12.8,-5.4
COc1cccc(/C=N/NC(=O)C(=O)N2CCCCCC2)c1OC,-8.4,-1.9,1.0,-12.7,2.4,7.9
CCOc1ccc(NC(=O)Cn2nc(C(N)=O)c3ccccc3c2=O)cc1S(=O)(=O)N1CCCC1,10.1,-1.9,0.1,-16.6,22.9*,1.9
CC1=NN(C(=O)COc2ccc(C)c(C)c2)C(O)(c2ccc(Cl)cc2)C1 (stereo not drawn),2.7,-0.3,2.6,-5.4,21.8*,4.0

# Compound activity (PubChem)
